Results reported in ChEMBL document CHEMBL1150337, “Lavendamycin antitumor agents: structure-based design, synthesis, and NAD(P)H:quinone oxidoreductase 1 (NQO1) model validation with molecular docking and biological studies” (J Med Chem, 2008).

Columns and labels:
BE-NQ [1] = test: Selectivity ratio of IC50 for NQO1 deficient human BE cells to IC50 for human BE-NQ cells expressing NQO1; assay type: functional
Outline: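 Ratio of MTT-derived IC50 in NQO1-deficient BE cells to IC50 in NQO1-transfected BE-NQ cells. IC50 was read from semilog plots of percent of control vs concentration.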

BE = test: Cytotoxicity against NQO1 deficient human BE cells after 4 to 5 days by MTT assay; assay type: functional, cell-based
Outline: (§1)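 Cells in MEM with Earle's salts, 10% FBS, 37 °C, 5% CO2. Seeded at 10000 cells/mL, attached overnight (16 h). Analogue in medium for 2 h, then fresh medium for 4–5 days. MTT (50 µg) added for 4 h, formazan dissolved in DMSO, absorbance read at 560 nm. IC50 (50% of control survival) taken from semilog plots of percent control vs concentration.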

BE-NQ [2] = test: Cytotoxicity against human BE-NQ cells expressing human NQO1 after 4 to 5 days by MTT assay; assay type: functional, cell-based; outline: as §1
[3] = biological target: NAD(P)H dehydrogenase [quinone] 1 (Homo sapiens) (UniProt P15559); test: Activity of human recombinant NQO1 assessed as reduction of cytochrome c per mg of protein by spectrophotometric assay
Outline: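 Cytochrome c reduction followed at 550 nm as initial rates. Mix: cytochrome c 70 µm, NADH 1 mM, recombinant human NQO1 (0.1–3 µg) and lavendamycin analogue 25 µm in 1 mL Tris-HCl 25 mM pH 7.4 with 0.7 mg/mL BSA and 0.1% Tween-20. At least triplicate.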

NAD(P)H dehydrogenase [quinone] 1 (Homo sapiens), sequence (P15559 whole entry): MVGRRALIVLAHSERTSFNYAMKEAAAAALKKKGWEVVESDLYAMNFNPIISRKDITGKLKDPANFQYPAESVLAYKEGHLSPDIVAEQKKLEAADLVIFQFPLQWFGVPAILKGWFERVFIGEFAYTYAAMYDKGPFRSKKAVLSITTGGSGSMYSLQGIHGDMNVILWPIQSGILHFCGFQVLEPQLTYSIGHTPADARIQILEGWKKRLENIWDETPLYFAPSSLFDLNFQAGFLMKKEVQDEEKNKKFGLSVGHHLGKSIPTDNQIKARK

| Activity [3] | Compound | Ratio IC50 (BE-NQ [1]) | IC50 (BE) | IC50 (BE-NQ [2]) |
| --- | --- | --- | --- | --- |
| – | N=C1C=C(O)c2ccc(-c3nc(C(N)=O)cc4c3[nH]c3ccccc34)nc2C1=O | 9 | – | – |
| 7 µmol/min/mg | COC(=O)c1cc2c([nH]c3ccccc32)c(-c2ccc3c(n2)C(=O)C(NC(=O)c2ccco2)=CC3=O)n1 | 1 | 49 µM | 47 µM |
| 143 µmol/min/mg | CCCCNC(=O)c1cc2c([nH]c3ccccc32)c(-c2ccc3c(n2)C(=O)C(NC(C)=O)=CC3=O)n1 | 30 | 50 µM | 1.7 µM |
| 60 µmol/min/mg | NC1=CC(=O)c2ccc(-c3nc(C(=O)OCCO)cc4c3[nH]c3ccccc34)nc2C1=O | 7 | 3.3 µM | 0.5 µM |
| 3.4 µmol/min/mg | CCCC(=O)NC1=CC(=O)c2ccc(-c3nc(C(=O)OCCC(C)C)cc4c3[nH]c3ccccc34)nc2C1=O | – | > 50 µM | > 50 µM |
| – | NC1=CC(=O)c2ccc(-c3[nH]c(CO)cc4c5ccccc5nc3-4)nc2C1=O | 11 | – | – |
| – | CCCCCCCCOC(=O)c1cc2c([nH]c3ccccc32)c(-c2ccc3c(n2)C(=O)C(N)=CC3=O)n1 | 10 | – | – |
| 4.9 µmol/min/mg | CCC(C)NC(=O)c1cc2c([nH]c3ccccc32)c(-c2ccc3c(n2)C(=O)C(NC(C)=O)=CC3=O)n1 (configuration not stated) | – | > 50 µM | > 50 µM |
| – | COC(=O)c1[nH]c(-c2ccc3c(n2)C(=O)C(=N)C=C3O)c2nc3ccccc3c-2c1C | 9 | – | – |
